# In ChEMBL document CHEMBL1221339, “Modulation of the inhibitor properties of dipeptidyl (acyloxy)methyl ketones toward the CaaX proteases” (Bioorg Med Chem, 2010):
# Active and inactive are the calls of the source. The rule behind the calls is not given here.
# Key:
# Saccharomyces cerevisiae = assay: Inhibition of Saccharomyces cerevisiae SM3614 Ras converting enzyme 1 Ste24 mutant at 100 uM after 60 mins by fluorescence based proteolysis assay
# Outline: (§1)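 Membranes enriched for yeast Ste24p (plasmid pSM1282 in SM3614, ste24Δ rce1Δ), 0.25 mg/mL final in 100 mM HEPES pH 7.5, 5 mM MgCl2. Pretreated 15 min at 30 °C with 100 µM compound, then 20 µM ABz-KSKTKC(farnesyl)VIQL added. Fluorescence 320/420 nm read every 30–60 s for 60 min at 30 °C. Initial velocities give % activity vs DMSO. At least 4 replicates.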
# [1] = biological target: T1, CAAX prenyl protease 2 (Saccharomyces cerevisiae S288c) (UniProt Q03530); assay: Inhibition of Saccharomyces cerevisiae SM3614 Ras converting enzyme 1 at 100 uM after 60 mins by fluorescence based proteolysis assay
# T1 sequence (whole entry): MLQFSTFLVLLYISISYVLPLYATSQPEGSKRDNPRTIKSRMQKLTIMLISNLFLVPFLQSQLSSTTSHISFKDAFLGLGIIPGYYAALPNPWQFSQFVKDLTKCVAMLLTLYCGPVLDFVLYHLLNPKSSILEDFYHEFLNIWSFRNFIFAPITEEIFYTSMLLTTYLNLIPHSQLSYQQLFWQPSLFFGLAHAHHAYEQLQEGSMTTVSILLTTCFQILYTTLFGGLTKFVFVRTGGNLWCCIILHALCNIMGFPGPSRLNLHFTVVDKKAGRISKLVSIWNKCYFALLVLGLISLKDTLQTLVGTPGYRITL
# Outline: as §1, with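 “Rce1p” for “Ste24p”, “pWS479” for “pSM1282”, “quenched ABz-KSKTKC(farnesyl)QLIM” for “ABz-KSKTKC(farnesyl)VIQL”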
Activity (Saccharomyces cerevisiae),Activity [1],SMILES
Active,Active,C[C@H](NC(=O)[C@H](Cc1ccccc1)NC(=O)OCc1ccccc1)C(=O)COC(=O)c1c(C(F)(F)F)cccc1C(F)(F)F
Active,Active,Cc1cc(C)c(C(=O)OCC(=O)[C@H](C)NC(=O)[C@H](Cc2ccccc2)NC(=O)OCc2ccccc2)c(C)c1
inactive,inactive,CC(=O)N[C@@H](Cc1ccc(O)cc1)C(=O)N[C@@H](Cc1ccccc1)C(=O)N[C@@H](CCCNC(=N)N)C(=O)COC(=O)c1c(C)cccc1C
Active,Active,C[C@H](NC(=O)[C@H](Cc1ccccc1)NC(=O)OCc1ccccc1)C(=O)COC(=O)c1ccccc1
Active,Active,Cc1ccc(C(=O)OCC(=O)[C@H](C)NC(=O)[C@H](Cc2ccccc2)NC(=O)OCc2ccccc2)cc1
inactive,inactive,"CC(=O)NC(Cc1ccc(O)cc1)C(=O)N[C@@H](Cc1ccccc1)C(=O)NCC(=O)COC(=O)c1c(C)cccc1C (single isomer, unassigned)"
inactive,inactive,NCCCC[C@H](NC(=O)[C@H](Cc1ccccc1)NC(=O)OCc1ccccc1)C(=O)O
Active,Active,COc1ccc(C(=O)OCC(=O)[C@H](CCCNC(=N)N)NC(=O)[C@H](Cc2ccccc2)NC(=O)OCc2ccccc2)cc1
Active,Active,C[C@H](NC(=O)[C@H](Cc1ccccc1)NC(=O)OCc1ccccc1)C(=O)COC(=O)c1ccc([N+](=O)[O-])cc1
Active,Active,N=C(N)NCCC[C@H](NC(=O)[C@H](Cc1ccccc1)NC(=O)OCc1ccccc1)C(=O)COC(=O)c1ccccc1
Active,Active,N=C(N)NCCC[C@H](NC(=O)[C@H](Cc1ccccc1)NC(=O)OCc1ccccc1)C(=O)COC(=O)c1c(C(F)(F)F)cccc1C(F)(F)F
Active,Active,Cc1ccc(C(=O)OCC(=O)[C@H](CCCNC(=N)N)NC(=O)[C@H](Cc2ccccc2)NC(=O)OCc2ccccc2)cc1
inactive,inactive,CC(C)(C)OC(=O)NCCCC[C@H](NC(=O)[C@H](Cc1ccccc1)NC(=O)OCc1ccccc1)C(=O)CBr
Active,Active,Cc1cc(C)c(C(=O)OCC(=O)[C@H](CCCNC(=N)N)NC(=O)[C@H](Cc2ccccc2)NC(=O)OCc2ccccc2)c(C)c1
inactive,inactive,CC(C)(C)OC(=O)NCCCC[C@H](NC(=O)[C@H](Cc1ccccc1)NC(=O)OCc1ccccc1)C(=O)O
Active,Active,N=C(N)NCCC[C@H](NC(=O)[C@H](Cc1ccccc1)NC(=O)OCc1ccccc1)C(=O)COC(=O)c1ccc([N+](=O)[O-])cc1
Active,Active,COc1ccc(C(=O)OCC(=O)[C@H](C)NC(=O)[C@H](Cc2ccccc2)NC(=O)OCc2ccccc2)cc1
Active,Active,Cc1cccc(C)c1C(=O)OCC(=O)[C@H](C)NC(=O)[C@H](Cc1ccccc1)NC(=O)OCc1ccccc1
Active,Active,Cc1cccc(C)c1C(=O)OCC(=O)[C@H](CCCNC(=N)N)NC(=O)[C@H](Cc1ccccc1)NC(=O)OCc1ccccc1
